Assay results from ChEMBL document CHEMBL4354806, “Discovery of an Orally Bioavailable Pan αv Integrin Inhibitor for Idiopathic Pulmonary Fibrosis” (J Med Chem, 2019).

What was measured:
[1] = Inhibition of recombinant human integrin alphaV (31 to 992 residues) beta5 (24 to 719 residues) expressed in CHO cells preincubated for 15 mins followed by Cy3B-RGD probe addition and measured after 2 hrs by fluorescence polarization assay
Procedure, shortened: (§1)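 Soluble purified human integrins from CHO cells, with 1 nM Cy3B-RGD probe, in 25 mM HEPES, 150 mM NaCl, 1 mM CHAPS, pH 7.4, at 20-22 °C. Final protein and cation: αvβ3 1 nM with 0.4 mM MgCl₂; αvβ5 4 nM with 0.1 mM MnCl₂; αvβ6 8 nM with MgCl₂; αvβ8 8 nM with MnCl₂. Read-out was polarization. pIC50 is mean ± SEM over test occasions.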

Integrin alpha-V/beta-3 = Integrin alpha-V/beta-3 (Homo sapiens, UniProt P05106+P06756); assay: Inhibition of recombinant human integrin alphaV (31 to 992 residues) beta3 (27 to 718 residues) expressed in CHO cells preincubated for 15 mins followed by Cy3B-RGD probe addition and measured after 2 hrs by fluorescence polarization assay; procedure, shortened: as §1
[2] = Inhibition of recombinant human integrin alphaV (31 to 992 residues) beta8 (43 to 684 residues) expressed in CHO cells preincubated for 15 mins followed by Cy3B-RGD probe addition and measured after 2 hrs by fluorescence polarization assay; procedure, shortened: as §1
Integrin alpha-V/beta-6 = Integrin alpha-V/beta-6 (Homo sapiens, UniProt P06756+P18564); assay: Inhibition of recombinant human integrin alphaV (31 to 992 residues) beta6 (22 to 707 residues) expressed in CHO cells preincubated for 15 mins followed by Cy3B-RGD probe addition and measured after 2 hrs by fluorescence polarization assay; procedure, shortened: as §1
[3] = Oral bioavailability in CD rat at 1 mg/kg administered via gavage up to 24 hrs by LC-MS/MS analysis; assay type: ADME, organism-based; details: in vivo
Procedure, shortened: (§2)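 Two male CD rats per arm. IV: 1 mg/kg bolus via femoral vein in DMSO:PEG200:water (5:45:50). PO: 1 mg/kg by gavage in 0.5% methyl cellulose/0.2% Tween 80. Blood was taken by tail-vein cannula to 7 h and by venipuncture to 24 h. Plasma was extracted with acetonitrile plus internal standard, and drug measured by LC-MS/MS.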

[4] = Clearance in CD rat at 1 mg/kg, iv and 1 mg/kg, po measured up to 24 hrs by LC-MS/MS analysis; assay type: ADME, organism-based; details: in vivo; procedure, shortened: as §2
[5] = Volume of distribution at steady state in CD rat at 1 mg/kg, iv and 1 mg/kg, po measured up to 24 hrs by LC-MS/MS analysis; assay type: ADME, organism-based; details: in vivo, read-out: Vdss; procedure, shortened: as §2
[6] = Permeability of the compound in pH 7.4 phosphate buffer measured after 3 hrs by artificial membrane permeability assay based LC-MS analysis; assay type: ADME; details: PAMPA, read-out: permeability
Procedure, shortened: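 Bilayer of 1.8% egg phosphatidylcholine and 1% cholesterol in n-decane on filter inserts. Phosphate buffer was 50 mM Na₂HPO₄ with 0.5% hydroxypropyl-β-cyclodextrin, pH 7.4. Compound was added to the donor (bottom) well and incubated 3 h at room temperature. Donor and acceptor concentrations were measured by liquid chromatography.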

[7] = Half life in CD rat at 1 mg/kg, iv and 1 mg/kg, po measured up to 24 hrs by LC-MS/MS analysis; assay type: ADME, organism-based; details: in vivo; procedure, shortened: as §2

| Compound | pIC50 [1] | IC50 (Integrin alpha-V/beta-3) | pIC50 [2] | IC50 (Integrin alpha-V/beta-6) | bioavailability [3] | clearance [4] | Vd [5] | Papp at 3 h [6] | half-life [7] |
| --- | --- | --- | --- | --- | --- | --- | --- | --- | --- |
| O=C(O)CC(Nc1ccc(OCCc2ccc3c(n2)NCCC3)nc1)c1cccc(Cl)c1 (racemic) | 7.8 | 12.6 nM | 6 | 398 nM |  |  |  |  |  |
| O=C(O)CC(Nc1ccc(OCCc2ccc3c(n2)NCCC3)cn1)c1cccc(C2CC2)c1 (racemic) | 8.4 | 3.98 nM | 7.4 | 15.8 nM | 98% | 8 mL/min/kg | 0.5 L/kg | 8 ×10⁻⁶ cm/s | 1.8 h |
| O=C(O)CC(Nc1ncc(OCCc2ccc3c(n2)NCCC3)cn1)c1cccc(Cl)c1 (racemic) | 8.3 | 5.01 nM | 6.6 | 158 nM |  |  |  |  |  |
| O=C(O)CC(Nc1ccc(OCCc2ccc3c(n2)NCCC3)cc1)c1cccc(F)c1 (racemic) | 8.8 | 2 nM | 6.4 | 100 nM |  |  |  |  |  |
| O=C(O)C[C@@H](Nc1ccc(OCCc2ccc3c(n2)NCCC3)nn1)c1cccc(Cl)c1 | 7.9 | 158 nM | 5.7 | 794 nM |  |  |  |  |  |
| O=C(O)CC(Nc1ccc(OCCc2ccc3c(n2)NCCC3)nc1)c1ccc(Cl)cc1 (racemic) | 7.3 | 39.8 nM | 5.6 | 1000 nM |  |  |  |  |  |
| O=C(O)CC(Nc1ccc(OCCc2ccc3c(n2)NCCC3)cn1)c1cccc(F)c1 (racemic) | 8.4 | 2.51 nM | 6.8 | 79.4 nM |  |  |  |  |  |
| O=C(O)CC(Nc1ccc(OCCc2ccc3c(n2)NCCC3)cn1)c1ccc(C(F)(F)F)cc1 (racemic) | 8.1 | 7.94 nM | 6.7 | 79.4 nM |  |  |  |  |  |
| O=C(O)CC(Nc1ncc(OCCc2ccc3c(n2)NCCC3)cn1)c1ccc(Cl)cc1 (racemic) | 9 | 1.26 nM | 7.2 | 126 nM |  |  |  |  |  |
| O=C(O)C[C@H](Nc1ccc(OCCc2ccc3c(n2)NCCC3)nn1)c1cccc(Cl)c1 | 8.9 | 0.794 nM | 8.1 | 6.31 nM |  |  |  |  |  |
| O=C(O)CC(Nc1ccc(OCCc2ccc3c(n2)NCCC3)cn1)c1cccc(CN2CCOCC2)c1 (racemic) | 8.5 | 3.98 nM | 7.2 | 63.1 nM |  |  |  |  |  |
| O=C(O)CC(Nc1ccc(OCCc2ccc3c(n2)NCCC3)cn1)c1ccc(Cl)cc1 (racemic) | 8.4 | 3.16 nM | 6.9 | 39.8 nM |  |  |  |  |  |
| O=C(O)CC(Nc1cnc(OCCc2ccc3c(n2)NCCC3)cn1)c1cccc(Cl)c1 (racemic) | 5.3 | 5010 nM | 4.9 | 12600 nM |  |  |  |  |  |
| O=C(O)CC(Nc1cnc(OCCc2ccc3c(n2)NCCC3)nc1)c1cccc(Cl)c1 (racemic) | 7.3 | 50.1 nM | 5.6 | 631 nM |  |  |  |  |  |
| O=C(O)CC(Nc1ccc(OCCc2ccc3c(n2)NCCC3)cn1)c1cccc(Cl)c1 (racemic) | 8.2 | 6.31 nM | 7.1 | 50.1 nM |  |  |  |  |  |
| O=C(O)CC(Nc1ccc(OCCc2ccc3c(n2)NCCC3)cn1)c1cccc(Br)c1 (racemic) | 8.4 | 5.01 nM | 7.2 | 31.6 nM |  |  |  |  |  |
| O=C(O)CC(Nc1ccc(OCCc2ccc3c(n2)NCCC3)cn1)c1cc(C2CC2)cc(C2CC2)c1 (racemic) | 7 | 126 nM | 6.9 | 316 nM |  |  |  |  |  |
| O=C(O)CC(Nc1cnc(OCCc2ccc3c(n2)NCCC3)nc1)c1ccc(Cl)cc1 (racemic) | 8.2 | 7.94 nM | 6.1 | 251 nM |  |  |  |  |  |
| O=C(O)CC(Nc1ccc(OCCc2ccc3c(n2)NCCC3)cn1)c1ccc(Oc2ccccc2)cc1 (racemic) | 8.5 | 2 nM | 7.1 | 12.6 nM |  |  |  |  |  |
| O=C(O)CC(Cc1ccc(OCCc2ccc3c(n2)NCCC3)cc1)c1ccccc1 (racemic) | 8.7 | 2 nM | 5.8 | 1260 nM |  |  |  |  |  |
| O=C(O)CC(Nc1ccc(OCCc2ccc3c(n2)NCCC3)nn1)c1cccc(Cl)c1 (racemic) | 8.5 | 3.16 nM | 7.6 | 20 nM |  |  |  |  |  |
| O=C(O)CC(Nc1ccc(OCCc2ccc3c(n2)NCCC3)nn1)c1ccc(Cl)cc1 (racemic) | 8.5 | 2 nM | 7.5 | 25.1 nM |  |  |  |  |  |
| O=C(O)CC(Nc1cnc(OCCc2ccc3c(n2)NCCC3)cn1)c1ccc(Cl)cc1 (racemic) | 4.9 | 12600 nM | 4.5 | 19500 nM |  |  |  |  |  |
| O=C(O)CC(Nc1ccc(OCCc2ccc3c(n2)NCCC3)cn1)c1ccc(CN2CCOCC2)cc1 (racemic) | 8.2 | 3.16 nM | 6.9 | 31.6 nM |  |  |  |  |  |
